Test results as given in PubChem BioAssay.
Activity calls are given as the source filed them.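 The calls were made as follows, unless noted: active = Her2 level under about 52% in both replicate screens, with viability over 70% of control (limit read from the data); inconclusive = Her2 under the limit in one screen only, or viability under 70%; inactive = Her2 level above the set limit.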

Legend:
[1] = Her2 expression decrease, cell viability multiplex – SKBR3 breast tumor cells, AlphaScreen, ATP viability, primary screen (AID 461); conditions: SKBR3 Her2 protein level, 18-24 h, measured here: SKBR3 viability, ATP luminescence, at 10 µM;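 as to Her2 level: lower value means less Her2 protein in the cells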;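 as to viability: percent of carrier control wells set as 100% viability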
[2] = target: Receptor tyrosine-protein kinase erbB-2 (Homo sapiens) (UniProt P04626); assay: as above; conditions: 18-24 h, at 10 µM, stronger effect = lower value
Sequence of Receptor tyrosine-protein kinase erbB-2 (Homo sapiens) (P04626 whole entry, looked up): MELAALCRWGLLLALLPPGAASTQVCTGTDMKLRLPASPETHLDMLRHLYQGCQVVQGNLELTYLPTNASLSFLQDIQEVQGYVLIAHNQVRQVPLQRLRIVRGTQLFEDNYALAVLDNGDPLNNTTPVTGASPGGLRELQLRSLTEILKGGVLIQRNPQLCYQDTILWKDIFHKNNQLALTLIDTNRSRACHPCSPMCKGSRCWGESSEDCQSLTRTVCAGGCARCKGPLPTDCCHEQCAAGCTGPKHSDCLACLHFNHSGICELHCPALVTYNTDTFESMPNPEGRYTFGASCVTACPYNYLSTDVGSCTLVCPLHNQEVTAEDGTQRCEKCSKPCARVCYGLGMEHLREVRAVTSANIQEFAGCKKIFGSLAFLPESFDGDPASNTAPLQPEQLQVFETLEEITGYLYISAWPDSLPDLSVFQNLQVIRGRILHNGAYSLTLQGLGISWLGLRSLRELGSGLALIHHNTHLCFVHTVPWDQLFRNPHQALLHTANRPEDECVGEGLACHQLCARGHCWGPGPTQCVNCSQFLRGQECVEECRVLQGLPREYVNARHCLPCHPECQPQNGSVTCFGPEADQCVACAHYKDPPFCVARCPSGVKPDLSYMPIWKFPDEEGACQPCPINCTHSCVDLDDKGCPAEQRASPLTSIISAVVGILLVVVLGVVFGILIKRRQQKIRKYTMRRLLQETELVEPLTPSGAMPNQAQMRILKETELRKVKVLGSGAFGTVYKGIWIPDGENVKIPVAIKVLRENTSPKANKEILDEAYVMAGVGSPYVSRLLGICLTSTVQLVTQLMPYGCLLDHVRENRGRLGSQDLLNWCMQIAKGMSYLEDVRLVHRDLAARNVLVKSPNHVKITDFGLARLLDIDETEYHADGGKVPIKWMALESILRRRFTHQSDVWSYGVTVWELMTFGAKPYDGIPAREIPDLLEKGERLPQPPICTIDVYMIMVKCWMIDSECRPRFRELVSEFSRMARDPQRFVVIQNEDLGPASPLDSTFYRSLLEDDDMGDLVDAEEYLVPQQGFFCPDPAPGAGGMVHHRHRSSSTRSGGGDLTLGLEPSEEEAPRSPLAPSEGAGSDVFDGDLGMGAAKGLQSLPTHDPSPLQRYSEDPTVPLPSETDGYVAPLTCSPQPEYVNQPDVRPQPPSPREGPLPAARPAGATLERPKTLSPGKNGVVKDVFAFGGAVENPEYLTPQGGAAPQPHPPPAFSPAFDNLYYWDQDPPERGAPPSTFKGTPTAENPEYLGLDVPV

[3] = reduced viability of SK-BR-3 breast cancer cells – cell-based, 24 h, human, pilot screen (AID 572;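 active = viability at or below 10% of carrier control in both of two separate runs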;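 also: compound exposure lasted between 18 and 24 h rather than exactly 24 h; 100% = carrier-treated control wells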); conditions: SK-BR-3 viability, CellTiter-Glo luminescence, at 10 µM, stronger effect = lower value
[4] = HUVEC growth inhibition – cell-based, human, primary screen (AID 575;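 active = viability at or below 30% in both replicate assays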;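 also: 100% = median of untreated cell wells with 0.1% DMSO on each plate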); conditions: HUVEC proliferation, CellTiter-Glo luminescence, 72 h; at 10 µM; stronger effect = lower value
Procedure, shortened: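 Assay system: primary human umbilical vein endothelial cells / Buffer or medium: endothelial basal medium with 2% FBS plus growth supplements / Compound dosing: one dose, 10 µM final, 0.1% DMSO / Timing: 72 h treatment at 37 °C / Signal: CTG luminescence / Benchmarks: 32 DMSO-only cell-control wells (high), 32 MePR drug-control wells (low) per plate / Plate: collagen-coated 384-well format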

[5] = H69AR cell proliferation blockers – human, duplicate replicates, primary screen (AID 580;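 active = viability at or under a set limit in both replicates, limit being median viability minus 3 SD, cut at about 48% in these data, passing the limit was not always enough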;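 also: 100% = mean luminescence of untreated wells and 0% = no signal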); conditions: H69AR lung tumor cells viability, ATP luminescence, 72 h; at 10 µM; stronger effect = lower value
[6] = MRP1 drug-resistance reversers in H69AR cells – cell-based, doxorubicin co-treatment, pilot screen (AID 601;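 active = viability loss from added drug above about 55%, and viability with drug at most 40%, in both replicates, limit read from the data, passing the limit was not always enough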); conditions: CellTiter-Glo, 72 h, at 10 µM; for differential viability (reversal): stronger effect = higher value
[7] = yeast transport mutant growth inhibition pilot in 384-well plates, post-Golgi transport modulator project (AID 636; in the data active = inhibition above about 31%); conditions: absorbance 615 nm, about 18 h, stronger effect = higher value
[8] = growth suppression of yeast trafficking mutant, preliminary HTS, modulators of trafficking downstream of Golgi apparatus project, 1536-format plate, OD 615 nm (AID 637; in the data active = inhibition above about 30%); conditions: yeast transport mutant growth, absorbance 615 nm, 18 h; stronger effect = higher value
[9] = H69AR cells + 2 uM doxorubicin, measured here: viability with 2 uM doxorubicin, stronger effect = lower value
[10] = H69AR cells, compound alone cytotoxicity

Row | SMILES | viability [1] | Her2 level [2] | viability [3] | viability [4] | viability [5] | differential viability (reversal) ([6]; H69AR cells + 2 uM doxorubicin) | viability [6, 9] | viability [6, 10] | inhibition [7] | inhibition [8]
1 | Brc1ccc(-c2cn3cccnc3n2)cc1 | 130% | 97.5% (inactive) | 130% (inactive) | 86.3% (inactive) | 104% (inactive) | 6.97% (inactive) | 97.1% | 104% | -3.87% (inactive) | 0.97% (inactive)
2 | CCn1cc(C(=O)N2CCCC2)c(=O)c2cc(S(=O)(=O)N3CCOCC3)ccc21 | 116% | 99% (inactive) | 116% (inactive) | 92.2% (inactive) | 99.5% (inactive) | 1.21% (inactive) | 98.3% | 99.5% | -5.92% (inactive) | -6.51% (inactive)
3 | Cc1ccccc1NC(=O)c1c(F)c(F)c(F)c(F)c1F | 90.5% | 98% (inactive) | 90.5% (inactive) | 103% (inactive) | 88.9% (inactive) | 2.94% (inactive) | 86% | 88.9% | -5.13% (inactive) | 4.1% (inactive)
4 | CCCCc1n[nH]c2c1C(=O)CC(C)(C)C2 | 73.5% | 90.5% (inactive) | 73.5% (inactive) | 102% (inactive) | 96.9% (inactive) | 13.4% (inactive) | 83.5% | 96.9% | -3.78% (inactive) | 0% (inactive)
5 | CCC(=O)N1Cc2ccccc2-c2ccccc2C1=O | 102% | 91% (inactive) | 102% (inactive) | 80.1% (inactive) | 90% (inactive) | 4.75% (inactive) | 85.2% | 90% | -5.06% (inactive) | 4.76% (inactive)
6 | CCC(=O)N(Cc1cc2c(C)ccc(C)c2[nH]c1=O)C1CCCCC1 | 86% | 71.5% (inactive) | 86% (inactive) | 79.2% (inactive) | 85.9% (inactive) | -0.72% (inactive) | 86.6% | 85.9% | -6.71% (inactive) | 0.32% (inactive)
7 | Cc1nn(-c2ccccc2)c(C)c1/C=N/O | 106% | 104% (inactive) | 106% (inactive) | 100% (inactive) | 96.5% (inactive) | 11.4% (inactive) | 85.1% | 96.5% | -4.73% (inactive) | 3.93% (inactive)
8 | CC(CN1CCN(C)CC1)OC(=O)c1ccc(Cl)cc1Cl (stereo not given) | 127% | 90.5% (inactive) | 127% (inactive) | 88.6% (inactive) | 102% (inactive) | 14% (inactive) | 88.2% | 102% | -4.53% (inactive) | 10% (inactive)
9 | CC(=O)N(CCN(C(C)=O)c1ccccc1)c1ccccc1 | 105% | 93% (inactive) | 105% (inactive) | 88.8% (inactive) | 91.7% (inactive) | 11.7% (inactive) | 80% | 91.7% | -1.95% (inactive) | -1.64% (inactive)
10 | O=C(OCCN1C(=O)c2ccccc2C1=O)c1ccc(S(=O)(=O)N2CCCCCC2)cc1 | 114% | 76.5% (inactive) | 114% (inactive) | 78.5% (inactive) | 105% (inactive) | 17.6% (inactive) | 87.6% | 105% | -6.22% (inactive) | 1.11% (inactive)
11 | COc1ccc2nc(C)cc(N3CCOCC3)c2c1 | 128% | 101% (inactive) | 128% (inactive) | 101% (inactive) | 93.1% (inactive) | -3.77% (inactive) | 96.9% | 93.1% | -3.68% (inactive) | 9.67% (inactive)
12 | Cc1nc2ncnn2c(Nc2ccc3c(c2)OCCO3)c1C | 91% | 110% (inactive) | 91% (inactive) | 106% (inactive) | 73.7% (inactive) | -23.6% (inactive) | 97.3% | 73.7% | 2.8% (inactive) | 26.1% (inactive)
13 | CCOC(=O)C(C)n1cnc2c(nnn2Cc2ccc(C)cc2)c1=O (stereo not given) | 116% | 95.5% (inactive) | 116% (inactive) | 104% (inactive) | 91.9% (inactive) | 3.18% (inactive) | 88.7% | 91.9% | -9.73% (inactive) | 1.9% (inactive)
14 | CCn1cc(C(=O)N=c2sc3ccccc3n2C)c(=O)c2ccc(C)nc21 | 92.5% | 84.5% (inactive) | 92.5% (inactive) | 80.3% (inactive) | 95.7% (inactive) | 7.91% (inactive) | 87.8% | 95.7% | 1.41% (inactive) | -2.83% (inactive)
15 | COc1ccc2nc(NC(=O)CSc3nnc(-c4ccoc4C)n3C)sc2c1 | 112% | 106% (inactive) | 112% (inactive) | 80.2% (inactive) | 84.8% (inactive) | 9.45% (inactive) | 75.4% | 84.8% | -6.13% (inactive) | -3.87% (inactive)
16 | Cc1ccccc1NC(=O)N1C2CCCC1CC(NC(=O)C1CC1)C2 (stereo not given) | 104% | 95% (inactive) | 104% (inactive) | 94% (inactive) | 104% (inactive) | 10.3% (inactive) | 93.9% | 104% | -7.07% (inactive) | 9.02% (inactive)
17 | COc1cccc(C2C(C(=O)c3cc4ccccc4o3)=C(O)C(=O)N2CCN(C)C)c1OC (stereo not given) | 104% | 94.5% (inactive) | 104% (inactive) | 96.8% (inactive) | 100% (inactive) | 4.93% (inactive) | 95.4% | 100% | -3.87% (inactive) | 11.3% (inactive)
18 | O=C(Nc1ccc2c(c1)OCO2)C1CCCN1C(=O)Nc1ccccc1F (stereo not given) | 110% | 90% (inactive) | 110% (inactive) | 104% (inactive) | 96.2% (inactive) | 8.28% (inactive) | 87.9% | 96.2% | -2.89% (inactive) | -3.97% (inactive)
19 | Cc1ccc2c(Cl)cc(Cl)c(OCc3c(C)noc3C)c2n1 | 102% | 99.5% (inactive) | 102% (inactive) | 84.7% (inactive) | 84.9% (inactive) | -0.21% (inactive) | 85.1% | 84.9% | 6.08% (inactive) | 13.3% (inactive)
20 | Cn1c2c(c(=O)n(C)c1=O)C(CC(=O)Nc1ccccc1)C(=O)N2 (stereo not given) | 106% | 78.5% (inactive) | 106% (inactive) | 106% (inactive) | 108% (inactive) | 21.8% (inactive) | 86.4% | 108% | -2.97% (inactive) | 8.57% (inactive)
21 | COc1ccc(-n2c(SCC(=O)c3c(N)n(C)c(=O)n(C)c3=O)nc3ccccc32)cc1 | 105% | 71.5% (inactive) | 105% (inactive) | 90% (inactive) | 98.5% (inactive) | 12.6% (inactive) | 86% | 98.5% | -4.73% (inactive) | 1.9% (inactive)
22 | COc1ccc(OC)c(S(=O)(=O)Nc2ccc(C(N)=O)cc2)c1 | 98.5% | 91% (inactive) | 98.5% (inactive) | 110% (inactive) | 94% (inactive) | 5.67% (inactive) | 88.4% | 94% | -4.61% (inactive) | -2.3% (inactive)
23 | COc1ccc(CCNS(=O)(=O)c2ccc3oc(C(=O)O)c(C)c3c2)cc1OC | 109% | 92% (inactive) | 109% (inactive) | 112% (inactive) | 88.7% (inactive) | -2.46% (inactive) | 91.2% | 88.7% | 0.78% (inactive) | 1.15% (inactive)
24 | Cc1nnc2ccc(N3CCN(c4cccc(C(F)(F)F)c4)CC3)nn12 | 97.5% | 77.5% (inactive) | 97.5% (inactive) | 75% (inactive) | 80.3% (inactive) | 18.7% (inactive) | 61.6% | 80.3% | -0.53% (inactive) | -1.15% (inactive)
25 | NCc1cccc(-n2cccn2)c1 | 110% | 103% (inactive) | 110% (inactive) | 93.2% (inactive) | 82.6% (inactive) | -10.1% (inactive) | 92.8% | 82.6% | -3.64% (inactive) | -2.7% (inactive)
26 | NC(=O)C1(N2CCCCC2)CCN(Cc2ccccc2Cl)CC1 | 102% | 77% (inactive) | 102% (inactive) | 87.8% (inactive) | 83.8% (inactive) | 3.07% (inactive) | 80.8% | 83.8% | -6.62% (inactive) | -1.17% (inactive)
27 | CN(C(=O)c1cc2sccc2n1C)C1CCCCC1 | 91% | 106% (inactive) | 91% (inactive) | 87.7% (inactive) | 100% (inactive) | 14.7% (inactive) | 85.7% | 100% | -7.3% (inactive) | -2.13% (inactive)
28 | COC(=O)c1sc(NC(=O)c2ccoc2C)nc1C | 110% | 118% (inactive) | 110% (inactive) | 61.8% (inactive) | 75.3% (inactive) | 2.44% (inactive) | 72.9% | 75.3% | -3.07% (inactive) | 8.06% (inactive)
29 | CC1CCN(S(=O)(=O)c2ccc(NC(=O)CSc3nnnn3C)cc2)CC1 | 94.5% | 103% (inactive) | 94.5% (inactive) | 76.3% (inactive) | 101% (inactive) | 22% (inactive) | 78.7% | 101% | -5.92% (inactive) | -3.49% (inactive)
